Laboratory results published in ChEMBL document CHEMBL5108039, “Piperazine tethered bergenin heterocyclic hybrids: design, synthesis, anticancer activity, and molecular docking studies” (RSC Med Chem, 2022).

What was measured:
[1] = tested on: HCT-15; experiment: Cytotoxicity against human HCT-15 cells assessed as cell growth inhibition; assay type: functional, cell-based
Outline: (§1)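 Compounds were dissolved in sterile DMSO as 10 mg ml−1 stocks and tested for in vitro growth inhibition of human cancer cell lines. Doxorubicin was the standard drug and DMSO (0.01%) the vehicle control. IC50 values are reported as means.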

[2] = tested on: CAL-27; experiment: Cytotoxicity against human CAL-27 cells assessed as cell growth inhibition; assay type: functional, cell-based; outline: as §1
[3] = tested on: SCC-9; experiment: Cytotoxicity against human SCC-9 cells assessed as cell growth inhibition; assay type: functional, cell-based; outline: as §1
[4] = tested on: A549; experiment: Cytotoxicity against human A549 cells assessed as cell growth inhibition; assay type: functional, cell-based
Outline: (§2)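 Compounds were dissolved in sterile DMSO as 10 mg ml−1 stocks and tested in vitro for cytotoxicity in a cell-line panel, with DMSO (0.01%) as vehicle control and doxorubicin as standard. Mean IC50 values were reported, and the normal lung epithelial cells were tested up to 100 μM.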

[5] = tested on: MCF7; experiment: Cytotoxicity against human MCF7 cells assessed as cell growth inhibition; assay type: functional, cell-based; outline: as §1
[6] = Cytotoxicity against human BEAS-2B cells assessed as cell growth inhibition; assay type: toxicity, cell-based; outline: as §2
[7] = tested on: CAL-27; experiment: Cell cycle arrest in human CAL-27 cells assessed as accumulation at G0/G1 phase at 31.5 uM incubated for 24 hrs by flow cytometry (reference value: 77.6 %); assay type: functional
[8] = tested on: CAL-27; experiment: Cell cycle arrest in human CAL-27 cells assessed as accumulation at G0/G1 phase at 63 uM incubated for 24 hrs by flow cytometry (reference value: 77.6 %); assay type: functional
[9] = tested on: CAL-27; experiment: Cell cycle arrest in human CAL-27 cells assessed as accumulation at S phase at 31.5 uM incubated for 24 hrs by flow cytometry (reference value: 3.6 %); assay type: functional
[10] = tested on: CAL-27; experiment: Cell cycle arrest in human CAL-27 cells assessed as accumulation at S phase at 63 uM incubated for 24 hrs by flow cytometry (reference value: 3.6 %); assay type: functional
[11] = tested on: CAL-27; experiment: Cell cycle arrest in human CAL-27 cells assessed as accumulation at G2/M phase at 31.5 uM incubated for 24 hrs by flow cytometry (reference value: 11.9 %); assay type: functional
[12] = tested on: CAL-27; experiment: Cell cycle arrest in human CAL-27 cells assessed as accumulation at G2/M phase at 63 uM incubated for 24 hrs by flow cytometry (reference value: 11.9 %); assay type: functional
[13] = tested on: SCC-9; experiment: Cell cycle arrest in human SCC-9 cells assessed as accumulation at G0/G1 phase at 46 uM incubated for 24 hrs by flow cytometry (reference value: 70.8 %); assay type: functional
[14] = tested on: SCC-9; experiment: Cell cycle arrest in human SCC-9 cells assessed as accumulation at G0/G1 phase at 92 uM incubated for 24 hrs by flow cytometry (reference value: 70.8 %); assay type: functional
[15] = tested on: SCC-9; experiment: Cell cycle arrest in human SCC-9 cells assessed as accumulation at S phase at 46 uM incubated for 24 hrs by flow cytometry (reference value: 14.4 %); assay type: functional
[16] = tested on: SCC-9; experiment: Cell cycle arrest in human SCC-9 cells assessed as accumulation at S phase at 92 uM incubated for 24 hrs by flow cytometry (reference value: 14.4 %); assay type: functional
[17] = tested on: SCC-9; experiment: Cell cycle arrest in human SCC-9 cells assessed as accumulation at G2/M phase at 46 uM incubated for 24 hrs by flow cytometry (reference value: 14.2 %); assay type: functional
[18] = tested on: SCC-9; experiment: Cell cycle arrest in human SCC-9 cells assessed as accumulation at G2/M phase at 92 uM incubated for 24 hrs by flow cytometry (reference value: 14.2 %); assay type: functional
[19] = tested on: CAL-27; experiment: Induction of apoptosis in human CAL-27 cells assessed as live cells at 31.5 uM incubated for 24 hrs by Annexin V-FITC/PI staining based flow cytometric analysis (reference value: 99.8 %); assay type: functional
Outline: (§3)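 CAL27 cells were treated with vehicle, doxorubicin or test compounds at 10–63 μM, and apoptosis was assessed by annexin V–FITC/PI staining with flow cytometry. Cells were scored as live, early apoptotic, late apoptotic or necrotic. The vehicle was DMSO (0.01%).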

[20] = tested on: CAL-27; experiment: Induction of apoptosis in human CAL-27 cells assessed as early apoptotic cells at 31.5 uM incubated for 24 hrs by Annexin V-FITC/PI staining based flow cytometric analysis (reference value: 0.1 %); assay type: functional; outline: as §3
[21] = tested on: CAL-27; experiment: Induction of apoptosis in human CAL-27 cells assessed as late apoptotic cells at 31.5 uM incubated for 24 hrs by Annexin V-FITC/PI staining based flow cytometric analysis (reference value: 0.1 %); assay type: functional; outline: as §3
[22] = tested on: CAL-27; experiment: Induction of apoptosis in human CAL-27 cells assessed as necrotic cells at 31.5 uM incubated for 24 hrs by Annexin V-FITC/PI staining based flow cytometric analysis (reference value: 0.0 %); assay type: functional
[23] = tested on: CAL-27; experiment: Induction of apoptosis in human CAL-27 cells assessed as live cells at 63 uM incubated for 24 hrs by Annexin V-FITC/PI staining based flow cytometric analysis (reference value: 99.8 %); assay type: functional; outline: as §3
[24] = tested on: CAL-27; experiment: Induction of apoptosis in human CAL-27 cells assessed as early apoptotic cells at 63 uM incubated for 24 hrs by Annexin V-FITC/PI staining based flow cytometric analysis (reference value: 0.1 %); assay type: functional; outline: as §3
[25] = tested on: CAL-27; experiment: Induction of apoptosis in human CAL-27 cells assessed as late apoptotic cells at 63 uM incubated for 24 hrs by Annexin V-FITC/PI staining based flow cytometric analysis (reference value: 0.1 %); assay type: functional; outline: as §3
[26] = tested on: CAL-27; experiment: Induction of apoptosis in human CAL-27 cells assessed as necrotic cells at 63 uM incubated for 24 hrs by Annexin V-FITC/PI staining based flow cytometric analysis (reference value: 0.0 %); assay type: functional
[27] = tested on: SCC-9; experiment: Induction of apoptosis in human SCC-9 cells assessed as live cells at 46 uM incubated for 24 hrs by Annexin V-FITC/PI staining based flow cytometric analysis (reference value: 95.7 %); assay type: functional
[28] = tested on: SCC-9; experiment: Induction of apoptosis in human SCC-9 cells assessed as early apoptotic cells at 46 uM incubated for 24 hrs by Annexin V-FITC/PI staining based flow cytometric analysis (reference value: 2.8 %); assay type: functional
[29] = tested on: SCC-9; experiment: Induction of apoptosis in human SCC-9 cells assessed as late apoptotic cells at 46 uM incubated for 24 hrs by Annexin V-FITC/PI staining based flow cytometric analysis (reference value: 1.4 %); assay type: functional
[30] = tested on: SCC-9; experiment: Induction of apoptosis in human SCC-9 cells assessed as necrotic cells at 46 uM incubated for 24 hrs by Annexin V-FITC/PI staining based flow cytometric analysis (reference value: 0.1 %); assay type: functional
[31] = tested on: SCC-9; experiment: Induction of apoptosis in human SCC-9 cells assessed as live cells at 92 uM incubated for 24 hrs by Annexin V-FITC/PI staining based flow cytometric analysis (reference value: 95.7 %); assay type: functional
[32] = tested on: SCC-9; experiment: Induction of apoptosis in human SCC-9 cells assessed as early apoptotic cells at 92 uM incubated for 24 hrs by Annexin V-FITC/PI staining based flow cytometric analysis (reference value: 2.8 %); assay type: functional
[33] = tested on: SCC-9; experiment: Induction of apoptosis in human SCC-9 cells assessed as late apoptotic cells at 92 uM incubated for 24 hrs by Annexin V-FITC/PI staining based flow cytometric analysis (reference value: 1.4 %); assay type: functional
[34] = tested on: SCC-9; experiment: Induction of apoptosis in human SCC-9 cells assessed as necrotic cells at 92 uM incubated for 24 hrs by Annexin V-FITC/PI staining based flow cytometric analysis (reference value: 0.1 %); assay type: functional

Structure (SMILES): COc1c(O)c(CN2CCN(CC(=O)Nc3nc4ccc(C)cc4s3)CC2)c2c(c1O)C1O[C@H](CO)[C@@H](O)[C@H](O)C1OC2=O (some centres undefined)
- IC50 [1]: > 100 µM
- IC50 [2]: 63.7 µM
- IC50 [3]: 91.9 µM
- IC50 [4]: 90.6 µM
- IC50 [5]: 74.5 µM
- IC50 [6]: > 100 µM
- Activity [7]: 85.4%
- Activity [8]: 82.1%
- Activity [9]: 3.7%
- Activity [10]: 3.2%
- Activity [11]: 11.5%
- Activity [12]: 15.3%
- Activity [13]: 76.9%
- Activity [14]: 85.7%
- Activity [15]: 11.3%
- Activity [16]: 4.9%
- Activity [17]: 11.7%
- Activity [18]: 9.4%
- Activity [19]: 89%
- Activity [20]: 8.3%
- Activity [21]: 2.6%
- Activity [22]: 0.4%
- Activity [23]: 81.1%
- Activity [24]: 11.7%
- Activity [25]: 4.2%
- Activity [26]: 3%
- Activity [27]: 38.2%
- Activity [28]: 9.4%
- Activity [29]: 14.7%
- Activity [30]: 37.6%
- Activity [31]: 53.5%
- Activity [32]: 7.5%
- Activity [33]: 12%
- Activity [34]: 27%
